ChEMBL document CHEMBL2203235, “Optimization of a natural product-based class of γ-secretase modulators” (J Med Chem, 2012)

What was measured:
Liver microsomes = assay: Metabolic stability in human liver microsomes at 1 uM after 60 mins by LC/MS/MS analysis; settings: 1 h
[1] = Modulation of gamma secretase in CHO-2B7 cells assessed as reduction in amyloid beta 42 level after 5 hrs by MSD ELISA; format: cell-based; settings: Cricetulus griseus, CHO-2B7, 5 h
CHO-2B7 [2] = assay: Modulation of gamma secretase in CHO-2B7 cells assessed as reduction in amyloid beta 40 level at 4 mM after 5 hrs by MSD ELISA; format: cell-based; set-up: scale not given: the % may be the effect or the level left; settings: Cricetulus griseus
[3] = Metabolic stability in human liver microsomes assessed as compound remaining at 1 uM at 60 mins by LC/MS/MS analysis in presence of NADPH; format: ADME, Microsome; settings: read-out: Stability
CHO-2B7 [4] = assay: Modulation of gamma secretase in CHO-2B7 cells assessed as reduction in amyloid beta 40 level at 20 uM after 5 hrs by MSD ELISA; format: cell-based; set-up: scale not given: the % may be the effect or the level left; settings: Cricetulus griseus
[5] = Metabolic stability in human liver microsomes assessed as compound remaining at 1 uM at 60 mins by LC/MS/MS analysis in absence of NADPH; format: ADME, Microsome; settings: liver microsomes, read-out: Stability
Procedure, shortened: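 Human liver microsomes were run without NADPH as a qualitative read of susceptibility to enzymatic hydrolysis. The read-out was percent parent remaining at 60 min.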

[6] = Ratio of drug uptake in brain to plasma in CD1 mouse at 3 mg/kg, iv at 6 hrs; format: ADME, organism-based; set-up: dose 3 mg/kg, route intravenous; settings: brain and plasma, read-out: BPR
Procedure, shortened: (§1)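 CD-1 mice dosed by the IV route. Plasma and brain drug concentrations were measured at 6 h post dose, or at 2 h for one analogue. The brain-to-plasma ratio was calculated from these concentrations and used to rank CNS penetration.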

[7] = Modulation of gamma secretase in CHO-2B7 cells assessed as reduction in amyloid beta 40 level after 5 hrs by MSD ELISA; format: cell-based; settings: Cricetulus griseus, CHO-2B7, 5 h
[8] = Plasma concentration in CD1 mouse at 3 mg/kg, iv at 6 hrs; format: ADME, organism-based; set-up: dose 3 mg/kg, route intravenous; procedure, shortened: as §1
[9] = Drug uptake in CD1 mouse brain at 3 mg/kg, iv at 6 hrs; format: ADME, organism-based; set-up: dose 3 mg/kg, route intravenous; settings: read-out: Drug uptake; procedure, shortened: as §1
[10] = Modulation of gamma-secretase assessed as reduction in amyloid beta 42 level by cell based assay
[11] = Plasma concentration in CD1 mouse at 1 mg/kg, iv at 6 hrs
[12] = Drug uptake in CD1 mouse brain at 1 mg/kg, iv at 6 hrs
[13] = Ratio of drug uptake in brain to plasma in CD1 mouse at 1 mg/kg, iv at 6 hrs; settings: brain and plasma

Structure (SMILES) | Stability (Liver microsomes) | IC50 [1] [nM] | remaining at 1 h, 1 µM [3] [%] | remaining at 1 h, 1 µM [5] [%] | IC50 [7] [nM] | also measured
CCO[C@@H]([C@H]1C[C@@H](C)[C@H]2[C@H](O1)[C@H](O)[C@@]1(C)[C@@H]3CC[C@H]4C(C)(C)[C@@H](O[C@H]5CN(CC(F)F)CCO5)CC[C@@]45C[C@@]35CC[C@]21C)C(C)(C)O | Stable | 540 | – | – | – | Activity (CHO-2B7 [2]): 37%
CCO[C@@H]([C@H]1C[C@@H](C)[C@H]2[C@H](O1)[C@H](O)[C@@]1(C)[C@@H]3CC[C@H]4C(C)(C)[C@@H](O[C@H]5CN(CC(=O)N6CCC6)CCO5)CC[C@@]45C[C@@]35CC[C@]21C)C(C)(C)O | Stable | 250 | – | – | – | Activity (CHO-2B7 [2]): 39%
CC(=O)O[C@@H]([C@H]1C[C@@H](C)[C@H]2[C@H](O1)[C@H](O)[C@@]1(C)[C@@H]3CC[C@H]4C(C)(C)[C@@H](O[C@H]5CN(C6COC6)CCO5)CC[C@@]45C[C@@]35CC[C@]21C)C(C)(C)O | – | 170 | 1 | 1 | – | Activity (CHO-2B7 [4]): 35%
CCO[C@@H]([C@H]1C[C@@H](C)[C@H]2[C@H](O1)[C@H](O)[C@@]1(C)[C@@H]3CC[C@H]4C(C)(C)[C@@H](O[C@H]5CN(C6COC6)CCO5)CC[C@@]45C[C@@]35CC[C@]21C)C(C)(C)O | Stable | 270 | – | 94 | 4600 | Kp at 6 h [6]: 0.5; concentration at 6 h [8]: 24 nM; concentration at 6 h [9]: 12 nM
CC(=O)O[C@@H]([C@H]1C[C@@H](C)[C@H]2[C@H](O1)[C@H](O)[C@@]1(C)[C@@H]3CC[C@H]4C(C)(C)[C@@H](OC(=O)NC5CNC5)CC[C@@]45C[C@@]35CC[C@]21C)C(C)(C)O | – | 47 | – | 21 | 15000 | IC50 [10]: 47 nM
C[C@@H]1C[C@H]([C@H](O)C(C)(C)O)O[C@H]2[C@H]1[C@@]1(C)CC[C@@]34C[C@@]35CC[C@H](O[C@H]3CN(C6COC6)CCO3)C(C)(C)[C@@H]5CC[C@H]4[C@]1(C)[C@H]2O | – | ≥ 20000 | 81 | 107 | – | –
CCO[C@@H]([C@H]1C[C@@H](C)[C@H]2[C@H](O1)[C@H](O)[C@@]1(C)[C@@H]3CC[C@H]4C(C)(C)[C@@H](O[C@H]5CN(CC(=O)N(C)C)CCO5)CC[C@@]45C[C@@]35CC[C@]21C)C(C)(C)O | Stable | 270 | – | – | – | Activity (CHO-2B7 [2]): 38%
CC(C)[C@@H](OC(=O)N1CCC1)[C@H]1C[C@@H](C)[C@H]2[C@H](O1)[C@H](O)[C@@]1(C)[C@@H]3CC[C@H]4C(C)(C)[C@@H](OC(=O)N5CCN(C)CC5)CC[C@@]45C[C@@]35CC[C@]21C | Stable | 170 | – | – | 8200 | concentration at 6 h [11]: 450 nM; concentration at 6 h [12]: 14 nM; Kp at 6 h [13]: 0.03
CC(=O)O[C@@H]([C@H]1C[C@@H](C)[C@H]2[C@H](O1)[C@H](O)[C@@]1(C)[C@@H]3CC[C@H]4C(C)(C)[C@@H](O[C@H]5CNCCO5)CC[C@@]45C[C@@]35CC[C@]21C)C(C)(C)O | – | 70 | 3 | 7 | 2200 | –
CC(=O)O[C@@H]([C@H]1C[C@@H](C)[C@H]2[C@H](O1)[C@H](O)[C@@]1(C)[C@@H]3CC[C@H]4C(C)(C)[C@@H](O[C@H]5CN([C@H]6CCNC6=O)CCO5)CC[C@@]45C[C@@]35CC[C@]21C)C(C)(C)O | – | 170 | 63 | 3 | – | –
CCO[C@@H]([C@H]1C[C@@H](C)[C@H]2[C@H](O1)[C@H](O)[C@@]1(C)[C@@H]3CC[C@H]4C(C)(C)[C@@H](O[C@H]5CN(C)CCO5)CC[C@@]45C[C@@]35CC[C@]21C)C(C)(C)O | Stable | 250 | – | – | 4500 | concentration at 6 h [11]: 21 nM; concentration at 6 h [12]: 16 nM; Kp at 6 h [13]: 0.76
CCO[C@@H]([C@H]1C[C@@H](C)[C@H]2[C@H](O1)[C@H](O)[C@@]1(C)[C@@H]3CC[C@H]4C(C)(C)[C@@H](O[C@H]5CNCCO5)CC[C@@]45C[C@@]35CC[C@]21C)C(C)(C)O | Stable | 91 | – | 28 | 1400 | Kp at 6 h [6]: 1.67; concentration at 6 h [8]: 192 nM; concentration at 6 h [9]: 320 nM
